Holding throughout (type): cell-based
Assay [1] has as its target T1, Toll-like receptor 7 (Homo sapiens) (UniProt Q9NYK1).
T1 sequence (whole entry): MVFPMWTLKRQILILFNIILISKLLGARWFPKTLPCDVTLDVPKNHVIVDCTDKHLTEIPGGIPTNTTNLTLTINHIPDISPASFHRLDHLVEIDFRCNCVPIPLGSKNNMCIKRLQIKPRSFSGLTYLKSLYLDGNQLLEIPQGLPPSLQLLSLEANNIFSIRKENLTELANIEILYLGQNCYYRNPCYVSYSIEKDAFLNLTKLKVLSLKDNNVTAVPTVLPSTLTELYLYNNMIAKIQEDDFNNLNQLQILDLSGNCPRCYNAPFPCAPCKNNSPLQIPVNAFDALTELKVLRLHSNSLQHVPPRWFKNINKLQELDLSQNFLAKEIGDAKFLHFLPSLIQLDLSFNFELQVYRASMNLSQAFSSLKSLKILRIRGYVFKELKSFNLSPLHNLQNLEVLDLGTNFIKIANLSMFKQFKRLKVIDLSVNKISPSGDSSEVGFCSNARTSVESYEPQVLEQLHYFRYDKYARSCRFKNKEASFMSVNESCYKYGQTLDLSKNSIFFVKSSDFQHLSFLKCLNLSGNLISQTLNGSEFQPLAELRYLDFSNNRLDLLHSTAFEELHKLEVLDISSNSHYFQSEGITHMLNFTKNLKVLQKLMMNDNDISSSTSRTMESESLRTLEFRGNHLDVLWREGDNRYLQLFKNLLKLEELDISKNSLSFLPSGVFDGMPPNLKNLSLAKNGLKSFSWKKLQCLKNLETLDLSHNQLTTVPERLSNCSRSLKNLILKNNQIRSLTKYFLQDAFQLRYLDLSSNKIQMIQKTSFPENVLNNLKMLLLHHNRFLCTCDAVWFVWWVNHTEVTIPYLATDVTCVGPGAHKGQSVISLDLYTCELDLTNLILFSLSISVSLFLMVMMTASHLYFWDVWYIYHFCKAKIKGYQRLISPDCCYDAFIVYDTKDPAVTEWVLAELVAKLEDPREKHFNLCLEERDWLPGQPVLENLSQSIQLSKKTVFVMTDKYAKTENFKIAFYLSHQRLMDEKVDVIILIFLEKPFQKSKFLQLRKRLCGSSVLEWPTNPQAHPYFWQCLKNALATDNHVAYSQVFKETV
Nature of the assay: Inhibition of human TLR7 expressed in HEK293 cells assessed as decrease in R848-induced NF-kappaB activation-mediated SEAP production at 40 uM after 24 hrs by Quanti-blue-based assay relative to control. An outline of the steps: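 Screening mode: HEK hTLR7 cells, 20,000/well in duplicate, stimulated with R848 1 µg/mL, library compounds at 40 µM; triptolide 40 nM positive control, 0.4% DMSO negative control; SEAP read by QUANTI-Blue.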

The target of assay [2] is T1, Toll-like receptor 7 (Homo sapiens). Nature of the assay: Inhibition of human TLR7 expressed in HEK293 cells assessed as decrease in R848-induced NF-kappaB activation-mediated SEAP production at 5 uM after 24 hrs by Quanti-blue-based assay relative to control.
For assay [3] the target is unchanged. Nature of the assay: Inhibition of human TLR7 expressed in HEK293 cells assessed as decrease in R848-induced NF-kappaB activation-mediated SEAP production at 30 uM after 24 hrs by Quanti-blue-based assay relative to control.

The values below come from ChEMBL document CHEMBL4190396, “Discovery of Novel Small-Molecule Inhibitors of NF-κB Signaling with Antiinflammatory and Anticancer Properties” (J Med Chem, 2018).

Activity calls are given as the source filed them. The rule behind the calls is not given here.

The term inhibition denotes the drop in the measured response relative to a control, in per cent. With `Nc1nccnc1C(=O)NNC(=O)c1ccccc1C(F)(F)F`, the inhibition in assay [1] came out at 23%.

Regarding `Cc1nc(C(=O)NNC(=O)c2ccccc2Cl)cs1`, the inhibition in assay [1] turned out to be 6%.

For the compound `O=C(NNC(=O)c1ncccc1O)c1cccc(C(F)(F)F)c1`, the inhibition in assay [1] came to 96%.

Regarding `O=C(NNC(=O)c1csc(-c2cccc(Cl)c2Cl)n1)c1ccccn1`, in assay [2], the inhibition worked out at 99.9%.

Regarding `O=C(NNC(=O)c1csc(-c2ccccc2)n1)c1ccccn1`, the inhibition in assay [1] was determined as 98.8%.

As for `O=C(NNC(=O)c1csc(-c2cccc(F)c2)n1)c1ccccn1`, the inhibition in assay [2] came out at 79%.

As for `O=C(NNC(=O)c1nccnc1Cl)c1cccc(C(F)(F)F)c1`, in assay [1], the inhibition is 19%.

As for `Nc1ncc(Br)nc1C(=O)NNC(=O)c1cccc(C(F)(F)F)c1`, the inhibition in assay [1] was 18.2%.

On to `Cc1nc(C(=O)NNC(=O)c2cccc(OC(F)(F)F)c2)cs1`, for which the inhibition in assay [1] turned out to be 26%.

For `O=C(NNC(=O)c1ncccc1O)c1ccc(Br)cc1`, in assay [1], the inhibition was determined as 96.2%.

On to `Cc1nc(C(=O)NNC(=O)c2cccc(Br)c2)cs1`, for which the inhibition in assay [1] amounted to 30.6%.

`O=C(NNC(=O)c1ccccn1)c1cccc(C(F)(F)F)c1`: in assay [1], the inhibition amounted to 88%.

As to `O=C(NNC(=O)c1cc2ccccc2[nH]1)c1ccc(Cl)cc1`, in assay [1], the inhibition was 13%.

On to `Nc1nccnc1C(=O)NNC(=O)c1ccc(F)cc1F`, for which, in assay [1], the inhibition was determined as 26%.

Take `COc1ccc(-c2nc(C(=O)NNC(=O)c3ccccn3)cs2)cc1`: in assay [2], the inhibition came to 80.3%.

With `O=C(NNC(=O)c1ncccc1O)c1ccc(C(F)(F)F)cc1`, the inhibition in assay [1] was 97.4%.

As for `O=C(NNC(=O)c1csc(-c2ccc(F)cc2)n1)c1ccccn1`, in assay [2], the inhibition was determined as 65%.

As to `Nc1cccnc1C(=O)NNC(=O)c1cccc(C(F)(F)F)c1`, the inhibition in assay [1] came out at 83.1%.

Take `Nc1nccnc1C(=O)NNC(=O)c1cccc(C(F)(F)F)c1`: in assay [1], the inhibition worked out at 68%. Besides, the inhibition result in assay [3] is “Active”.

`CC(C)c1nc(C(=O)NNC(=O)c2ccccn2)cs1`: in assay [1], the inhibition turned out to be 94.2%.

As to `Cc1nc(C(=O)NNC(=O)c2cccc(Cl)c2)cs1`, the inhibition in assay [1] was 40%.

Regarding `CN(C)c1ccc(-c2nc(C(=O)NNC(=O)c3ccccn3)cs2)cc1`, the inhibition in assay [2] was 93.1%.

Turning to `Nc1nccnc1C(=O)NNC(=O)c1ccc(Br)cc1`, the inhibition in assay [1] stood at 36.2%.

For `O=C(NNC(=O)c1ccccn1)c1ccc(OC(F)(F)F)cc1`, in assay [1], the inhibition was determined as 79.8%.

Take `Cc1nc(C(=O)NNC(=O)c2cc(Cl)cc(Cl)c2)cs1`: the inhibition in assay [1] amounted to 24%.

For the compound `COC(=O)c1ccc(C(=O)NNC(=O)c2nccnc2N)cc1`, in assay [1], the inhibition worked out at 18%.

For `Cc1nc(C(=O)NNC(=O)c2cccnc2)cs1`, the inhibition in assay [1] was determined as 21%.

Take `CCc1ccc(-c2nc(C(=O)NNC(=O)c3ccccn3)cs2)cc1`: the inhibition in assay [2] worked out at 91.9%.

Consider `O=C(NNC(=O)c1csc(-c2cccc(Br)c2)n1)c1ccccn1`, for which, in assay [2], the inhibition was 97.6%.

`Nc1nccnc1C(=O)NNC(=O)c1ccc([N+](=O)[O-])cc1Cl`: the inhibition in assay [1] stood at 23%.

As to `CC(C)c1cc(C(=O)NNC(=O)c2ccc(Cl)cc2)[nH]n1`, the inhibition in assay [1] was found to be 11%.

For the compound `Nc1ncccc1C(=O)NNC(=O)c1cccc(C(F)(F)F)c1`, the inhibition in assay [1] was 22%.

For the compound `Nc1nccnc1C(=O)NNC(=O)c1ccc(C(F)(F)F)cc1`, in assay [1], the inhibition was 79%.

For `Cc1nc(C(=O)NNC(=O)c2ccccn2)cs1`, the inhibition in assay [1] is 73%.

`O=C(NNC(=O)c1ncccc1O)c1ccc(OC(F)(F)F)cc1`: in assay [1], the inhibition came to 96.5%.

Regarding `Nc1nccnc1C(=O)NNC(=O)c1ccc(OC(F)(F)F)cc1`, in assay [1], the inhibition worked out at 72%.

Consider `O=C(NNC(=O)c1csc(-c2cc(Cl)cc(Cl)c2)n1)c1ccccn1`, for which the inhibition in assay [2] worked out at 99.1%.

Regarding `N#Cc1ccc(C(=O)NNC(=O)c2nccnc2N)cc1`, the inhibition in assay [1] was determined as 15%.

In the case of `CCCCCCNC(=O)c1ccc(C(=O)NNC(=O)c2nccnc2N)cc1`, the inhibition in assay [1] was determined as 17%.

As to `Nc1nccnc1C(=O)NNC(=O)c1cccnc1`, the inhibition in assay [1] worked out at 12%.

Turning to `Cc1nc(C(=O)NNC(=O)c2cccc(C(F)(F)F)c2)cs1`, the inhibition in assay [1] came out at 31%.

Turning to `Cc1nc(C(=O)NNC(=O)c2ccc(Cl)cc2)cs1`, the inhibition in assay [1] is 51%. The inhibition result in assay [3] is “Active”.

For the compound `O=C(NNC(=O)c1csc(-c2ccc(Cl)cc2)n1)c1ccccn1`, the inhibition in assay [2] was determined as 91%.

Take `O=C(NNC(=O)c1csc(-c2cccc(Cl)c2)n1)c1ccccn1`: the inhibition in assay [2] turned out to be 93.7%.

Take `O=C(NNC(=O)c1nccs1)c1ccc(Cl)cc1`: the inhibition in assay [1] was determined as 24%.

Consider `COc1cccc(C(=O)NNC(=O)c2csc(C)n2)c1`, for which the inhibition in assay [1] came to 24%.

Take `COc1ccc(C(=O)NNC(=O)c2nccnc2N)cc1`: the inhibition in assay [1] was 20.4%.

Turning to `Cc1nc(C(=O)NNC(=O)c2cccc(O)c2)cs1`, in assay [1], the inhibition came out at 18%.

Regarding `O=C(NNC(=O)c1csc(-c2cccc(C(F)(F)F)c2)n1)c1ccccn1`, the inhibition in assay [2] is 96.7%.

For the compound `COC(=O)c1cccc(C(=O)NNC(=O)c2csc(C)n2)c1`, the inhibition in assay [1] stood at 9%.

For the compound `O=C(NNC(=O)c1ncccc1O)c1ccc(Cl)cc1`, in assay [1], the inhibition amounted to 81%.

Consider `O=C(NNC(=O)c1cnccn1)c1cccc(C(F)(F)F)c1`, for which the inhibition in assay [1] was 29%.

As for `Nc1nccnc1C(=O)NNC(=O)c1ccc(O)cc1`, the inhibition in assay [1] came to 17.7%.

As for `O=C(NNC(=O)c1ccccn1)c1ccc(C(F)(F)F)cc1`, the inhibition in assay [1] amounted to 85.4%.

Take `O=C(NNC(=O)c1csc(-c2ccc(C(F)(F)F)cc2)n1)c1ccccn1`: the inhibition in assay [2] was determined as 96.1%.

`Cc1ccc(-c2nc(C(=O)NNC(=O)c3ccccn3)cs2)cc1`: the inhibition in assay [2] is 88.2%.

Turning to `O=C(NNC(=O)c1csc(-c2cccnc2)n1)c1ccccn1`, the inhibition in assay [1] came out at 86%.

For the compound `Cc1nc(C(=O)NNC(=O)c2cccc(C#N)c2)cs1`, the inhibition in assay [1] was determined as 6.4%.

Take `Cc1ncc(C(=O)NNC(=O)c2ccc(Cl)cc2)s1`: the inhibition in assay [1] was 17%.

As for `Cc1ccc2c(Cl)c(C(=O)NNC(=O)c3ccc(Cl)cc3)sc2c1`, the inhibition in assay [1] came out at 16.7%.

Consider `Nc1nccnc1C(=O)NNC(=O)c1c(Cl)cccc1Cl`, for which the inhibition in assay [1] was 28%.

For `COc1ccc(-c2nc(C(=O)NNC(=O)c3ccccn3)cs2)cc1OC`, the inhibition in assay [2] amounted to 66%.

For `Nc1nccnc1C(=O)NNC(=O)c1ccc(Cl)cc1`, the inhibition in assay [1] worked out at 42%.

In the case of `O=C(NNC(=O)c1ccccn1)c1ccc(Cl)cc1`, the inhibition in assay [1] worked out at 76%.

With `Cc1nc(C(=O)NNC(=O)c2ccncc2)cs1`, the inhibition in assay [1] was 19.5%.

As to `CCCC1Nc2nccnc2C(=O)N1NC(=O)c1cccc(C(F)(F)F)c1` (configuration not stated), the inhibition in assay [1] is 21%.

In the case of `Cc1nc(C(=O)NNC(=O)c2cccc(F)c2)cs1`, in assay [1], the inhibition stood at 21.1%.

For the compound `O=C(NNC(=O)c1csc(-c2ccncc2)n1)c1ccccn1`, the inhibition in assay [1] came to 33%.

As to `Nc1ncc(Cl)nc1C(=O)NNC(=O)c1cccc(C(F)(F)F)c1`, in assay [1], the inhibition amounted to 21%.

Take `O=C(NNC(=O)c1ccccn1)c1ccc(Br)cc1`: the inhibition in assay [1] was determined as 82.3%.
